Consider 8 compounds from ChEMBL document CHEMBL1158139, “Bioactive oligostilbenoids from the stem bark of Hopea exalata” (J Nat Prod, 2006).

The test system of test [1] is Fusarium oxysporum f. sp. vasinfectum. Kind of test: Antifungal activity against Fusarium oxysporum f. sp. vasinfectum by MTT assay. It is filed as functional. In a few lines: (§1)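 MIC read visually on microtiter plates, then confirmed colorimetrically with MTT. Each well received RPMI 1640 carrying MTT at 5 mg/mL and was incubated 3 h at 37 °C. Medium was removed and the dye extracted with isopropanol containing 5% mol/L HCl for 30 min at room temperature with gentle agitation. OD read at 550 nm.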

Test [2] deals with Pyricularia oryzae. Kind of test: Antifungal activity against Pyricularia oryzae by MTT assay. It is filed as functional.
Test [3] has as its system Cytospora mali. Briefly: Antifungal activity against Valsa mali by MTT assay. It is filed as functional. In a few lines: as §1
For test [4], the system named is Alternaria alternata. Kind of test: Antifungal activity against Alternaria alternata by MTT assay. It is filed as functional. The gist of the method:
as §1

Test [5] concerns Alternaria solani. Briefly: Antifungal activity against Alternaria solani by MTT assay. It is filed as functional. In a few lines:
as §1

Test [6] relates to Colletotrichum lagenaria. Kind of test: Antifungal activity against Colletotrichum lagenarium by MTT assay. It is filed as functional. In a few lines:
as §1

The target in test [7] is Urease (Canavalia ensiformis, UniProt P07374). Briefly: Inhibition of jack bean urease. In a few lines: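 Jack bean urease (4 U) preincubated with test compound (100 µg) for 2 h at room temperature; then 100 mM phosphate buffer pH 6.8 containing 500 mM urea and 0.002% phenol red added, incubated at room temperature; time for ammonium carbonate to raise pH from 6.8 to 7.7 read at 570 nm; IC50 determined; acetohydroxamic acid as positive control.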
Chain of Urease (P07374 whole entry): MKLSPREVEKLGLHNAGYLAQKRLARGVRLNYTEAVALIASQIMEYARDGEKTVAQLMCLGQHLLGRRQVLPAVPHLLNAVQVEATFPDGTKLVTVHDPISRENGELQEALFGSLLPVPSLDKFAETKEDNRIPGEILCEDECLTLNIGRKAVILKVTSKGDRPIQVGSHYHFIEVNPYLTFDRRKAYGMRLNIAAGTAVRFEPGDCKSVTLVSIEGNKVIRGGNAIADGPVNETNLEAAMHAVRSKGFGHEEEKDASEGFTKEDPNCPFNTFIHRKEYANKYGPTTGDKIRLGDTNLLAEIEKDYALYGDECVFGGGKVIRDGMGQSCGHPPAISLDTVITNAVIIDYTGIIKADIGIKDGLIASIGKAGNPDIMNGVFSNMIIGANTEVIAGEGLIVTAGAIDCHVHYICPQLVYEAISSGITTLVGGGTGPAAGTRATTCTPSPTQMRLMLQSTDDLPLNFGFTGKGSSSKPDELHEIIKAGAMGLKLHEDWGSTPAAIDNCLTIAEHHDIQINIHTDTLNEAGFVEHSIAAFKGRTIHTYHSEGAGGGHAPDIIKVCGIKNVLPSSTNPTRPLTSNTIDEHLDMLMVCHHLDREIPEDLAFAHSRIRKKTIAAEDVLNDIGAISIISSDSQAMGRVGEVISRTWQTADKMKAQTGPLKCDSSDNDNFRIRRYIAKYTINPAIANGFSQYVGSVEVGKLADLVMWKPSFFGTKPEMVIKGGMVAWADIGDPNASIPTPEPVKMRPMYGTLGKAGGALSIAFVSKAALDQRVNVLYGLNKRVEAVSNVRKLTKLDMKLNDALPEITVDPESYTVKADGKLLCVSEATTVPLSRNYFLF

Converted amounts (≈) assume the structure as drawn.

As to `Oc1ccc([C@@H]2c3c(O)cc(O)cc3[C@@H]3c4c(cc(O)c5c4[C@@H]2[C@@H](c2ccc(O)cc2)[C@@H]5c2cc(O)cc(O)c2)O[C@H]3c2ccc(O)cc2)cc1` [PAUCIFLOROL A], the MIC in test [1] was over 50 µg/mL; in test [2] it was 11.5 µg/mL (≈ 16.9 µM); in test [3], over 50 µg/mL; in test [4], 1.56 µg/mL (≈ 2.29 µM); in test [5], over 50 µg/mL; in test [6], over 50 µg/mL.
`Oc1ccc([C@H]2Oc3cc(O)cc4c3[C@@H]2c2cc(O)cc3c2[C@@H](c2cc(O)cc5c2[C@@H]4[C@H](c2ccc(O)cc2)O5)[C@H](c2ccc(O)cc2)O3)cc1`: the MIC in test [1] is 25.2 µg/mL (≈ 37.1 µM); in test [2], 6.25 µg/mL (≈ 9.21 µM); in test [3] it was over 50 µg/mL; in test [4] it was over 50 µg/mL; in test [5], 3.12 µg/mL (≈ 4.6 µM); in test [6], 12.5 µg/mL (≈ 18.4 µM).
For the compound `Oc1ccc([C@@H]2c3c(O)cc(O)cc3[C@@H]3c4c(cc(O)c5c4[C@H]2[C@H](c2ccc(O)cc2)[C@H]5c2cc(O)cc(O)c2)O[C@H]3c2ccc(O)cc2)cc1` [VATICANOL A], the MIC in test [1] is 12.7 µg/mL (≈ 18.7 µM); in test [2], 3.12 µg/mL (≈ 4.58 µM); in test [3], 20.1 µg/mL (≈ 29.5 µM); in test [4] it was over 50 µg/mL; in test [5] it was 6.25 µg/mL (≈ 9.18 µM); in test [6] it was over 50 µg/mL.
In the case of `CC(=O)N1CCN(c2ccc(OCC3COC(Cn4ccnc4)(c4ccc(Cl)cc4Cl)O3)cc2)CC1` (stereo not drawn) [KETOCONAZOLE], the MIC was determined as 2.21 µg/mL (≈ 4.16 µM) in test [1]; 0.03 µg/mL (≈ 0.0565 µM) in test [2]; 0.51 µg/mL (≈ 0.96 µM) in test [3]; 1.04 µg/mL (≈ 1.96 µM) in test [4]; 0.83 µg/mL (≈ 1.56 µM) in test [5]; 0.97 µg/mL (≈ 1.83 µM) in test [6].
Regarding `Oc1ccc([C@@H]2c3cc(O)ccc3[C@@H]3c4c(O)cc(O)cc4[C@@H]2c2c(O)cc(O)c4c2[C@@H]3[C@@H](c2ccc(O)cc2)[C@@H]4c2cc(O)cc(O)c2)cc1` [VATICANOL G], the MIC is over 50 µg/mL in test [1]; 0.78 µg/mL (≈ 1.15 µM) in test [2]; over 50 µg/mL in test [3]; over 50 µg/mL in test [4]; 24.6 µg/mL (≈ 36.1 µM) in test [5]; over 50 µg/mL in test [6].
On to `O=C1c2cc(O)cc3oc(-c4ccc(O)cc4)c(c23)-c2cc(O)cc(O)c2C1c1ccc(O)cc1` (stereo not drawn) [SHOREAPHENOL], for which the MIC was over 50 µg/mL in test [1]; 27.3 µg/mL (≈ 58.5 µM) in test [2]; 7.13 µg/mL (≈ 15.3 µM) in test [3]; over 50 µg/mL in test [5]; over 50 µg/mL in test [6]. In addition, the IC50 in test [7] is 127 µM.
In the case of `O=C1C=C2O[C@@H](c3ccc(O)cc3)[C@H]3C2=C(C1=O)[C@H]1c2c(cc(O)cc2[C@@H]2c4c(cc(O)cc43)O[C@H]2c2ccc(O)cc2)O[C@@H]1c1ccc(O)cc1` [HOPEANOLIN], the MIC in test [1] worked out at 6.22 µg/mL (≈ 8.98 µM); in test [2], 0.1 µg/mL (≈ 0.144 µM); in test [3] it was 1.55 µg/mL (≈ 2.24 µM); in test [4], 22.5 µg/mL (≈ 32.5 µM); in test [5], 1.56 µg/mL (≈ 2.25 µM); in test [6], 10.6 µg/mL (≈ 15.3 µM).
On to `CC(=O)NO` [ACETOHYDROXAMIC ACID], for which half-maximal inhibition in test [7] (IC50) was put at 17.3 µM.
